High-throughput results from PubChem BioAssay.
Beta2AR agonist = agonists of human beta-2 adrenergic receptor inducing internalization. hit rate 0.43% among 340,000. Am2.2-beta2AR cells, FAP receptor internalization, flow cytometry. response, % (no concentration beside the values). P07550. AID 504454;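 active means response above a set limit, near 3 SD of response in nonfluorescent compounds, cut at about 42% in these data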
ABHD5-PLIN5 inh = ABHD5-PLIN5 protein interaction inhibition; hit rate 0.78% among 360,000; inhibition, % at 4 µM; AID 602281; Split G. princeps luciferase complementation, luminescence, 4 h; Q00G26+Q8WTS1;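 active means inhibition above the mean inhibition across every tested compound plus 3 SD, cut at about 22% in these data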;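 further: 0% = DMSO only wells and the 100% control is not disclosed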
SENP1 inh = SENP1 (human) catalytic domain inhibition; inhibition, % at 10 µM; recombinant SENP1 catalytic domain, CyPet-SUMO1-YPet FRET cleavage; hit rate 0.21% among 360,000; Q9P0U3;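 active means inhibition at least 30% at 10 µM, raw YFP signal under a set limit, fluorescence ratio 0.5 to 1.5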;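 further: 0% = enzyme with DMSO and 100% = no enzyme wells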
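Compound: 10 µM single point, 0.5% DMSO; Test system: hSENP1 catalytic domain, recombinant; Timing: 50 min reaction at room temperature; Technique: FRET, CFP and YFP emission; Control set: no-enzyme wells low, DMSO-plus-enzyme wells high control.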
GRK2 aptamer HTS = human GRK2 inhibition via aptamer displacement; P25098; bead flow cytometry, FAM-aptamer displacement from GRK2; inhibition of aptamer binding, % at 10 µM; hit rate 0.59% among 330,000; AID 488847;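 active means inhibition of aptamer binding above 40%, roughly 3 SD of noise, on plates passing a quality check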;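 further: median bead fluorescence of bound FAM aptamer so fluorescent compounds give negative values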
Target sequence (P25098 whole entry, looked up): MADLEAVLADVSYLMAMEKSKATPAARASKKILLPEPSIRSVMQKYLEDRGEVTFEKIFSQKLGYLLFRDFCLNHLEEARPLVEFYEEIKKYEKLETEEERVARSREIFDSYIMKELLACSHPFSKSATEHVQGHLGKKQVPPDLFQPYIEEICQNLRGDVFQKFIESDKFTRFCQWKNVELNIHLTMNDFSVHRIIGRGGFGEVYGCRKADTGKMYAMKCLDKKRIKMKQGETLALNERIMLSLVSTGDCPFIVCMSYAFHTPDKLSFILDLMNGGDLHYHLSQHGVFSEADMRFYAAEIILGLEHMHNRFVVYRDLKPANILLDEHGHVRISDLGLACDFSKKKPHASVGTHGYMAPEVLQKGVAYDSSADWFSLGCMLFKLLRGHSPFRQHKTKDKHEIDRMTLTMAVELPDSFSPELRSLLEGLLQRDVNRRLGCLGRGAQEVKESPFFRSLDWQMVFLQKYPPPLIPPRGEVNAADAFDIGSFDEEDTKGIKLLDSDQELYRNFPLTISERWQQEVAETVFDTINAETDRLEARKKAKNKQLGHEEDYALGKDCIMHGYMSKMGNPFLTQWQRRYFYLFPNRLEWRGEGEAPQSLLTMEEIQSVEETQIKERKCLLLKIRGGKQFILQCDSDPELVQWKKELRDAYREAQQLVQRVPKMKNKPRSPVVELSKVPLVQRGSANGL
NadD block = blocks S. aureus nicotinate mononucleotide adenylyltransferase; purified NadD enzyme, colorimetric absorbance read-out; inhibition, % at 20 µM; hit rate 0.78% among 360,000; AID 602399; in the data active means inhibition above about 26%
ABHD5 PLIN5 conf = ABHD5-PLIN5 interaction inhibition, confirmed. hit rate 67% among 2,200. biochemical ABHD5-PLIN5 interaction, luminescence. AID 651612. inhibition, % at 4 µM. shares compounds with ABHD5-PLIN5 inh; in the data active means inhibition above about 23%;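 further: 0% = DMSO vehicle wells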
HNF4 counter = counter-screen for ABHD5-PLIN5 inhibitors: HNF4 split-luciferase; shares compounds with ABHD5-PLIN5 inh; HNF4 dimerization, luminescence, biochemical; inhibition, % at 4 µM; hit rate 77% among 2,200;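 active means mean inhibition across replicate wells exceeding the computed hit threshold, cut at about 13% in these data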;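 further: light from luciferase halves that rejoin when HNF4 fusion proteins dimerize; 0% = DMSO only wells and the 100% control is not given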
The depositor's hits bear a star; . = not tested or not shown. Only some compounds are listed: those with a hit (about 2.5% of all), similar ones and a draw of the others.

SMILES	Beta2AR agonist	ABHD5-PLIN5 inh	SENP1 inh	GRK2 aptamer HTS	NadD block	ABHD5 PLIN5 conf	HNF4 counter
COc1ccc(OCC(O)CN2CCC(CN3C(=O)c4cccc5cccc(c45)C3=O)CC2)cc1 (stereo not drawn)	14	25*	5	2	0	6	3
Cc1cc(NC(=O)c2ccco2)sc1C	-4	-3	1	0	0	.	.
CCC1(C(=O)OC)NC(c2ccco2)C2C(=O)N(c3ccccc3)C(=O)C21 (stereo not drawn)	12	25*	-1	0	0	11	13*
CC(=O)c1c(C(C)=O)c(C)n(-c2nc(-c3ccc(C)c(C)c3)c(C)s2)c1C	6	-4	1	2	-2	.	.
Cc1c(/C=C2\NC(=O)NC2=O)c2ccccc2n1C	-1	2	-10	.	-1	.	.
CC1CC(O)C(C)CN1 (stereo not drawn)	3	-10	1	.	2	.	.
O=C(C[n+]1cccc2ccccc21)c1ccccc1	-78	-1	12	9	1	.	.
COc1ccc(NS(=O)(=O)c2ccc3c(c2)CCCN3C(C)=O)cc1	2	0	-1	4	-5	.	.
Cn1cnnc1SC/C(O)=C(\C#N)c1nc2ccccc2[nH]1	-1	6	-41	0	-4	.	.
Cc1cc(NC(=O)CCCS(=O)(=O)c2nc(-c3cccs3)cc(C(F)(F)F)n2)no1	39	47*	0	0	7	74*	100*
COc1ccc(C(=O)CC(SCC(NC(C)=O)C(=O)O)c2ccc(Cl)cc2)cc1OC (stereo not drawn)	4	38*	2	0	-12	24*	20*
CCCCCCCCN1C(=O)[C@H](CC(=O)NCc2ccc(C)o2)C[C@@]2(C(=O)OCC)CCC=C12	.	31*	-3	.	.	28*	16*
COc1ccc(C(CC(=O)O)NS(=O)(=O)c2ccc3c(c2)NC(=O)CO3)cc1 (stereo not drawn)	4	3	2	4	2	.	.
CC(C(c1ccc2c(c1)OCO2)c1c(N)n(C)c(=O)n(C)c1=O)[N+](=O)[O-] (stereo not drawn)	-4	33*	2	0	-1	6	12
CCc1c(C(=O)NNC(=O)Nc2ccc3c(c2)OCO3)csc1C	1	-6	2	0	-4	.	.
COc1ccccc1CCNC(=O)C(=O)NCC1OCCN1S(=O)(=O)c1ccc(OC)c(OC)c1 (stereo not drawn)	8	-4	-1	0	-4	.	.
COc1ccccc1/C=C1\SC(=S)N(Nc2nc(C)cc(C)n2)C1=O	-5	-11	-4	2	1	.	.
CCOc1ccc(S(=O)(=O)/N=C(/Nc2ccc(C)c(S(=O)(=O)N3CCOCC3)c2)c2ccccc2)cc1	8	-5	1	4	-4	.	.
CS(=O)(=O)c1nc(-c2ccc(F)cc2)cc(C(F)(F)F)n1	73*	51*	2	.	-2	63*	99*
COc1cc2cc(Oc3ccc4ccc(=O)oc4c3)c(=O)oc2cc1O[C@@H]1O[C@H](CO)[C@@H](O)[C@H](O)[C@H]1O	8	8	-23	4	3	.	.
O=C1C(O)=C(O)C(=O)c2ccccc21	97*	42*	4	3	-1	7	67*
O=C(O)CCc1ccc(-c2ccccc2)o1	4	38*	-2	6	2	24*	48*
COc1cccc(NC(=O)c2nc(S(C)(=O)=O)ncc2Cl)c1	16	53*	1	3	-4	77*	102*
N[C@@H]1CONC1=O	.	.	.	2	.	.	.
ClC(Cl)(c1nnnn1-c1ccccc1)c1nnnn1-c1ccccc1	7	87*	1	3	4	74*	103*
SMILES	Beta2AR agonist	ABHD5-PLIN5 inh	SENP1 inh	GRK2 aptamer HTS	NadD block	ABHD5 PLIN5 conf	HNF4 counter
O=C1Nc2ccccc2Oc2cc([N+](=O)[O-])ccc21	-34	0	23	6	-4	.	.
C[C@@H]1CN([C@@H](C)CO)C(=O)c2cc(NC(=O)c3ccccc3)ccc2O[C@@H](C)CCCCO[C@@H]1CN(C)Cc1ccc(C(F)(F)F)cc1	.	12	2	.	17	.	.
Cc1cc(C)c2c(=O)n(CC(=O)N3CCC(N4CCCCC4)CC3)sc2n1	-4	34*	0	0	-15	33*	98*
O=C(O)c1ccc2nc(-c3ccco3)c(-c3ccco3)nc2c1	-1	27*	-28	.	3	82*	94*
COC(=O)c1sc(NC(=O)COc2cccnc2[N+](=O)[O-])c(C(=O)OC)c1C	0	-7	-13	1	-1	.	.
Cc1ccc2nc(Cl)c(/C=C/C(=O)c3ccco3)cc2c1	8	24*	3	.	23	92*	86*
Cc1cccc(NS(=O)(=O)c2ccc3[nH]c(=O)[nH]c3c2)c1C	-6	-3	1	0	-5	.	.
O=C(c1cc(F)c(F)cc1Cl)N1CCN(CCc2ccccc2)CC1	-10	2	1	2	-2	.	.
COc1cc(/C=C2/C(=N)N3N=C(C(C)C)SC3=NC2=O)ccc1OS(=O)(=O)c1ccccc1	13	-4	-11	2	5	.	.
O=C(O)Cc1c[nH]c2ccc(O)cc12	0	38*	1	0	1	7	39*
Cc1noc(C)c1S(=O)(=O)N1CCN(S(=O)(=O)c2ccccc2C#N)CC1	2	-2	2	4	-3	.	.
COC(=O)C1CC(=O)c2ccsc2C1 (stereo not drawn)	1	4	1	6	-1	.	.
CCN(CC)S(=O)(=O)c1ccc(N2CCOCC2)c(NC(=O)COc2ccccc2C#N)c1	1	2	-1	3	-7	.	.
Cc1nc(NC(=O)c2ccccc2)sc1-c1csc(Nc2ccc(Cl)cc2)n1	.	.	.	0	.	.	.
CCS(=O)(=O)c1ccc(-c2cccc(NC(=O)COc3ccccc3)c2)nn1	6	3	0	0	10	.	.
O=C(/C=C/c1cccc(Cl)c1)c1ccc([N+](=O)[O-])o1	66*	96*	-2	2	-2	103*	110*
Cc1cccc(C)c1NC(=O)C(C1CC1)n1c(=O)c(-c2ccco2)nc2ccccc21 (stereo not drawn)	.	61*	-36	.	.	43*	25*
CCCCn1c(=S)[nH]c2ccc(N3CCOCC3)cc2c1=O	.	.	.	2	.	.	.
Cc1cc(C)cc(N2C(=O)C=CC2=O)c1	16	35*	-3	.	3	29*	89*
CN(C)c1ccc(CNC(=O)C2(C)Cc3c(-c4cccc(C(N)=O)c4)ccnc3O2)cc1 (stereo not drawn)	.	3	-1	.	3	.	.
Cc1ccc(C(=O)Nc2ncccc2O)o1	0	16	-1	2	-3	.	.
